Measured values from ChEMBL document CHEMBL4627404, “Design, Synthesis, and Activity Study of Water-Soluble, Rapid-Release Propofol Prodrugs” (J Med Chem, 2020).
Active and inactive are the calls of the source. No cut-off for these calls is given here.

Tests used:
Mus musculus [1] = experiment: Anesthetic activity in iv dosed drug naive Kunming mouse assessed as loss of righting reflex; format: functional
In short: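 Male KM mice (20-30 g), at least 20 drug-naïve animals per drug, given a tail-vein bolus over ~10 s. Anaesthesia scored as loss of righting reflex. ED50 found by the up-and-down method and analysed by Dixon–Mood to give the median effective dose with 95% CI.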

[2] = Toxicity in iv dosed drug naive Kunming mouse; format: organism-based; details: in vivo
In short: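 Male KM mice (20-30 g), at least 20 drug-naïve animals per drug, given a tail-vein bolus over ~10 s. LD50 found by the up-and-down method.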

[3] = Therapeutic index, ratio of LD50 for toxicity in iv dosed drug naive Kunming mouse to ED50 for anesthetic activity in iv dosed drug naive Kunming mouse assessed as loss of righting reflex; format: organism-based; details: in vivo, read-out: Ratio LD50/ED50
In short: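 TI = LD50/ED50. Both values come from tail-vein bolus (~10 s) dosing of male KM mice (20-30 g, at least 20 drug-naïve per drug) by the up-and-down method. The ED50 end point is loss of righting reflex.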

[4] = Toxicity in iv dosed drug naive Kunming mouse assessed as mouse survival dosed at 2 times anesthetic ED50; format: organism-based; details: in vivo
In short: (§1)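 Ten drug-naïve male KM mice (20-30 g) per drug received 2×ED50 by tail-vein injection. Onset is timed from end of injection to appearance of LORR. Duration is timed from LORR appearance to its recovery. Survival is recorded over the 10 mice.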

Mus musculus [5] = experiment: Anesthetic activity in iv dosed drug naive Kunming mouse assessed as time from end of injection to appearance of loss of righting reflex dosed at 2 times anesthetic ED50; format: functional; in short: as §1
[6] = Drug metabolism in iv dosed drug naive Kunming mouse assessed dose of propofol released from prodrugs dosed at 2 times anesthetic ED50; format: ADME, organism-based; details: in vivo
In short: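 Propofol delivered at 2×ED50 is calculated as (MW propofol/MW prodrug)×(2×ED50) mg/kg from the tail-vein ED50 in KM mice.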

[7] = Solubility in water; format: physicochemical
[8] = Stability in Kunming mouse plasma assessed as drug decomposition at 100 ug/ml incubated for 2 hrs by HPLC analysis; format: ADME, cell-free
[9] = Stability in water at 10 mg/ml incubated for 4 hrs by HPLC analysis; format: physicochemical; details: buffer
In short: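 Aqueous solutions (10 mg/ml) held at 30 °C for 4 h before the plasma hydrolysis studies, n=3.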

[10] = Solubility in water measured per 100 ml; format: physicochemical; details: buffer
[11] = Stability in Kunming mouse plasma assessed as drug decomposition at 100 ug/ml incubated up to 120 mins by HPLC analysis; format: ADME, cell-free; details: 2 h
In short: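 Mouse blood was heparinised at sampling and centrifuged at 3500×g for 5 min at 4 °C to obtain plasma. A 10 mg/ml aqueous stock was diluted 1:100 into plasma, giving a final 100 μg/ml, and shaken at 37 °C for 2 h. The read-out was the percentage of propofol released, given as mean ± SD. Water stability (30 °C, 4 h, n=3) was checked beforehand.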

[12] = Drug metabolism in Kunming mouse plasma assessed as propofol release at 100 ug/ml incubated up to 120 mins by HPLC analysis relative to control; format: ADME, cell-free; details: 2 h

Structure (SMILES)	ED50 (Mus musculus [1])	LD50 [2] [mg/kg]	selectivity ratio [3]	survival [4] [%]	Time (Mus musculus [5]) [s]	Drug metabolism [6] [mg/kg]	solubility [7] [mg/mL]	Stability [8]	Stability [9]	solubility [10]	Stability [11]	Drug metabolism [12]
CC(C)c1cccc(C(C)C)c1OC(=O)COC(=O)CN.Cl	34.3 mg/kg	89.2	2.6	10	9.1	37.1						
CC(C)c1cccc(C(C)C)c1OC(=O)COCC(=O)[O-].[Na+]	65.7 mg/kg			100	82.3	74	< 20					
CC(C)c1cccc(C(C)C)c1OC(=O)COC(=O)C1CCCCN1.Cl (stereo not given)	20.8 mg/kg	54.4	2.6	20	10.6	19.3						
CC(C)c1cccc(C(C)C)c1OC(=O)COC(C(=O)[O-])C(=O)[O-].[Na+].[Na+]	inactive							Stable				
CC(C)c1cccc(C(C)C)c1OC(=O)OCCC(=O)[O-].[Na+]	inactive								Stable			
CC(C)c1cccc(C(C)C)c1OC(=O)COC(=O)C1COCCN1.Cl (stereo not given)	30.4 mg/kg	69.6	2.3	60	6.7	28.1						
CC(C)c1cccc(C(C)C)c1OC(=O)COC(=O)CN1CCCC1.Cl	25.2 mg/kg	92.1	3.6	100	4	23.4				83.96 g		
CC(C)c1cccc(C(C)C)c1OC(=O)CNCC(=O)O.Cl							< 10					
CC(C)c1cccc(C(C)C)c1OC(=O)COC(=O)CC(=O)[O-].[Na+]	75.9 mg/kg	244	3.2	100	72.2	76						
CC(C)c1cccc(C(C)C)c1OC(=O)CSCC(=O)[O-].[Na+]	190 mg/kg	222	1.2	0	20.2	203.6		Stable				
CC(C)c1cccc(C(C)C)c1OC(=O)COC(=O)[C@H](C)N.Cl	20.5 mg/kg	51.9	2.5	50	18.2	21.2						
CC(C)c1cccc(C(C)C)c1OC(=O)COC(=O)CN1CCN(C)CC1.Cl	40.3 mg/kg	91.6	2.3	70	2.4	34.8						
CC(C)c1cccc(C(C)C)c1OC(=O)OCC(=O)[O-].[Na+]	inactive								Stable			
CC(C)c1cccc(C(C)C)c1OC(=O)OC(C(=O)[O-])C(=O)[O-].[Na+].[Na+]	inactive								Stable		Stable	
CC(C)c1cccc(C(C)C)c1OC(=O)COC(=O)CN(C)C.Cl	40.2 mg/kg	93.8	2.3	40	4.6	40.1						
CC(C)c1cccc(C(C)C)c1OC(=O)CN1CCOCC1	36.6 mg/kg	75	2.1	30	12	42.7						
CC(C)c1cccc(C(C)C)c1OC(=O)COC(=O)CN1CCOCC1.Cl	28.1 mg/kg	132	4.7	100	3.1	25.1				76.33 g		Metabolite_Detected
CC(C)c1cccc(C(C)C)c1OC(=O)COC(=O)CN1CCCCC1.Cl	22.3 mg/kg	91.4	4.1	100	3	22				85.86 g		
CC(C)c1cccc(C(C)C)c1O [PROPOFOL]		52.2	4.5	100	1	23.4				1.53 ×10⁻² g		
CC(C)c1cccc(C(C)C)c1OCOP(=O)([O-])[O-].[Na+].[Na+] [FOSPROPOFOL DISODIUM]	105 mg/kg	288	2.8	100	46.4	112.7						
CNCC(=O)OCC(=O)Oc1c(C(C)C)cccc1C(C)C.Cl	29.6 mg/kg	60.8	2	60	8	30.7						
CC(C)c1cccc(C(C)C)c1OC(=O)OC(CC(=O)[O-])C(=O)[O-].[Na+].[Na+] (stereo not given)	inactive								Stable		Stable	
CC(C)c1cccc(C(C)C)c1OC(=O)COC(=O)CCC(=O)[O-].[Na+]	73.1 mg/kg	205	2.8	80	25.5	75.7						Metabolite_Detected
